In brackets after ≈: the same amount, converted by molar mass.
Key:
[1] = system: Plasmodium falciparum; experiment: In vitro antimalarial activity against Plasmodium falciparum W-2; type: functional, organism-based
[2] = system: Plasmodium falciparum; experiment: In vitro antimalarial activity against Plasmodium falciparum D6; type: functional, organism-based
[3] = system: Mus musculus; experiment: In vivo antimalarial activity against Plasmodium berghei. Activity expressed as ED50.; type: functional
Summary of the method: (§1)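 Mice infected with drug-sensitive N strain of P. berghei; compound given subcutaneously as a single daily dose for 4 days. ED50 and ED90 reported in mg/kg.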

[4] = system: Mus musculus; experiment: In vivo antimalarial activity against Plasmodium berghei. Activity expressed as ED90.; type: functional; summary of the method: as §1

| Structure (SMILES) | IC50 [1] [ng/mL] | IC50 [2] [ng/mL] | ED50 [3] [mg/kg] | ED90 [4] [mg/kg] |
| --- | --- | --- | --- | --- |
| CO[C@H]1O[C@@]2(C)CC[C@H]3CCC[C@@H](CCOCc4ccccn4)[C@]31OO2 | 7 (≈ 0.0193 µM) | 18 (≈ 0.0495 µM) |  |  |
| CO[C@H]1O[C@@]2(C)CC[C@H]3CCC[C@@H](CCOCc4ccc(F)cc4)[C@]31OO2 | 4.5 (≈ 0.0118 µM) | 3 (≈ 0.00789 µM) | 7.6 | 13.5 |
| CO[C@H]1O[C@@]2(C)CC[C@H]3CCC[C@@H](CCOCc4cc[n+](C)cc4)[C@]31OO2.[I-] | 85 |  |  |  |
| CO[C@H]1O[C@@]2(C)CC[C@H]3CCC[C@@H](CCOCc4ccccc4)[C@]31OO2 | 3 (≈ 0.00828 µM) | 8 (≈ 0.0221 µM) |  |  |
| CO[C@H]1O[C@@]2(C)CC[C@H]3CCC[C@@H](CCOCc4ccncc4)[C@]31OO2 | 7.5 (≈ 0.0206 µM) | 10 (≈ 0.0275 µM) |  |  |
| CO[C@H]1O[C@@]2(C)CC[C@H]3CCC[C@@H](CCOCc4ccc(-c5ccccc5)cc4)[C@]31OO2 | 6 (≈ 0.0137 µM) | 6 (≈ 0.0137 µM) |  |  |
| C[C@H]1[C@H](OC(=O)CCC(=O)[O-])O[C@@H]2O[C@@]3(C)CC[C@H]4[C@H](C)CC[C@@H]1[C@@]24OO3.[Na+] [SODIUM ARESUNATE] |  |  | 1.5 | 4.9 |

Source: ChEMBL document CHEMBL1128239, “Structure-activity relationships of lactone ring-opened analogs of the antimalarial 1,2,4-trioxane artemisinin” (J Med Chem, 1995)
